# ASAP1 inh: ASAP1 ArfGAP inhibition; Q9ULH1; AID 624377; inhibition, % at 16.5 µM; ASAP1-stimulated ARF1 GTP hydrolysis, GDP FP detection; hit rate 0.19% among 360,000; in the data active means inhibition above about 25%;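 further: 0% = vehicle with enzyme and substrate and 100% = no enzyme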
# Rtt109 Vps75: inhibitors of Candida albicans Rtt109/Vps75 histone acetyltransferase; Q5AAJ8; purified Rtt109/Vps75, ThioGlo CoA-SH fluorescence, 4 h; inhibition, % at 34.9 µM; hit rate 0.16% among 330,000;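 active means inhibition of at least 50% in every replicate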
# Target sequence (Q5AAJ8 whole entry, looked up): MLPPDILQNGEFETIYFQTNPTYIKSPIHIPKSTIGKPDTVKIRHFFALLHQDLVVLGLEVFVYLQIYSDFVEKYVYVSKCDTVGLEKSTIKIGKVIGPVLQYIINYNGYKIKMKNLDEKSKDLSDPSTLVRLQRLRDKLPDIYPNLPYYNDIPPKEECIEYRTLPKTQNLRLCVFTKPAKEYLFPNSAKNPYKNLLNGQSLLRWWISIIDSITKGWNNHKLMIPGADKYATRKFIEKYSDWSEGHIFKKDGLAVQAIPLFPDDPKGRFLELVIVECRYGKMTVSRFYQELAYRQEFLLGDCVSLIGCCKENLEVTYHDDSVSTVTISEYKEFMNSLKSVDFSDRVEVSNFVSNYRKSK
# FGF22 binding: FGF22 (human) thermal shift binding. Q9HCT0. recombinant FGF22 thermal shift, SYPRO orange fluorescence; percent of sucrose octasulfate shift, DMSO zero. activity (Tm shift, normalised), % at 9.99 µM. hit rate 1.5% among 340,000. AID 651658;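 active means mean Tm shift, scaled 0 neutral to 100 positive control, at about 1.3% or above, every replicate too, limit read from the data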
# Efflux pump mplx: inhibitors of Candida antifungal efflux pumps expressed in yeast; inhibition, % at 10 µM; hit rate 0.44% among 330,000; S. cerevisiae Candida pump triplex, Nile Red efflux;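 active means plate passing quality check with inhibition over a set limit, or well fluorescence over plate mean plus 4 SD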;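 further: Nile Red retained in pooled yeast measured as flow cytometry median fluorescence; 0% = buffer negative control and 100% = Enniatin B positive control; higher means more Nile Red kept so more efflux inhibition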
# ARFGAP1 inh: inhibits rat ARF GTPase activating protein 1; Arfgap1-stimulated ARF1 GTP hydrolysis, GDP FP detection; hit rate 0.26% among 360,000; inhibition, % at 16.5 µM;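 active means inhibition above a per-plate limit, mean inhibition of low control wells plus 3 SD, cut at about 25% in these data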;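 further: 0% = DMSO wells with enzyme and 100% = wells lacking Arfgap1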
#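 Material: truncated rat Arfgap1 GAP domain; Incubation: compound-enzyme preincubation 20 min, reaction 120 min, detection 60 min, 25 °C; Read-out: percent inhibition of Arfgap1-stimulated GTP hydrolysis; Technique: FP, GDP Alexa 633 tracer displaced from anti-GDP antibody, 620/688 nm; Controls: No-Arfgap1 wells (100%) versus DMSO full-reaction wells (0%); Replication: single well per compound.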
# An asterisk follows results filed as active; / = no result given. A selection: hits, their analogues and other compounds. The true share with any hit is near 1.9%.
SMILES,ASAP1 inh,Rtt109 Vps75,FGF22 binding,Efflux pump mplx,ARFGAP1 inh
COc1ccccc1CCC(=O)Nc1ccc(C)cc1Cl,6.3,7.0,43.3*,0.1,-7.8
O=C1C=C(c2ccccc2)CC(c2cccs2)C1n1cnc([N+](=O)[O-])c1 (configuration not stated),12.8,-3.1,/,0.0,-1.2
Cc1ccnc(NS(=O)(=O)c2ccc(NC(=O)c3ccc([N+](=O)[O-])s3)cc2)n1,8.0,-12.8,44.4*,-0.6,4.8
CCn1ccnc1CN1CCC(CO)(CCOc2ccccc2)CC1,11.2,7.9,/,-0.1,14.8
COc1ccc(NC(=O)c2nc[nH]c2C(=O)N(C)CCO)cc1,-10.3,/,42.9*,/,13.7
O=C(COC(=O)c1cc[n+]([O-])cc1)Nc1c(Cl)cccc1C(F)(F)F,-1.9,-10.7,/,-0.1,0.8
COCc1[nH]nc2c1C(c1ccc(F)cc1)N(c1ccc(OC)cc1)C2=O (configuration not stated),12.4,/,43.3*,/,0.3
COC(=O)c1cc2c(c3c4cc(OC)ccc4n(S(=O)(=O)c4ccc(OC)cc4)c13)C(=O)N(C1CCCCC1)C2,-11.4,/,-0.1,/,5.1
CN(c1ccc(C(=O)Nc2ccc3c(c2)OCO3)cc1)S(C)(=O)=O,0.2,51.0*,0.0,-0.1,9.1
Cc1nn(C)c(=O)n1-c1ccc(OCc2ccccc2)cc1,/,-0.2,/,0.1,/
CC(C)N1CCc2c(sc(NC(=O)CCS(=O)(=O)c3ccccc3)c2C(N)=O)C1,-12.1,-6.0,-0.1,-0.1,-16.7
Cc1cc(C(=O)Nn2c(C)nc3ccccc3c2=O)ccc1[N+](=O)[O-],3.5,-2.4,0.4,-0.1,-5.2
O=C(O)c1cc2cc(Cl)ccc2oc1=O,11.5,-5.2,/,-0.1,-8.8
CCCc1ccc(OCC(=O)Nc2cc(S(=O)(=O)CC)ccc2O)cc1,1.9,15.7,44.2*,0.2,5.0
Cc1ccc(-n2cc(CN3CCCN(C=O)CC3)c(-c3ccc(F)cc3)n2)cc1,-5.1,-1.6,0.2,0.9,-7.4
COc1ccc(C(=O)C2CCCN(C(=O)c3c4c(nn3C)CCCC4)C2)cc1F (configuration not stated),-17.4,-0.6,/,0.2,-2.9
CCC(=O)c1c[nH]c(C(=O)N2CCN(c3ccccc3)CC2)c1,2.0,13.6,42.9*,-0.3,-1.8
CCOC(=O)c1nc(Nc2ccccc2CC)c2ccccc2n1,4.1,-2.2,-0.1,0.1,1.7
C[C@H]1CN([C@@H](C)CO)C(=O)c2cccc(NC(=O)Nc3ccc4c(c3)OCO4)c2O[C@H]1CN(C)CC1CCCCC1,/,/,-0.5,/,/
Cc1ccc(C2=NC(C(F)(F)F)(C(F)(F)F)c3c(n(-c4ccc(F)cc4)c(=O)[nH]c3=O)N2)cc1,-4.4,-0.8,/,-0.2,11.4
Cc1noc2ncnc(Oc3ccc(Cl)cc3Cl)c12,11.0,9.6,43.6*,-0.1,-0.4
C[C@@H](CN1CCC[C@H]1CN1C(N)=NC[C@@H]1Cc1ccccc1)N1C[C@@H](Cc2ccccc2)N(CCc2ccc(Cl)c(Cl)c2)C1=N,/,59.2*,/,0.1,/
O=C(N[C@@H]1CC[C@@H](CCNS(=O)(=O)Cc2ccccc2)O[C@H]1CO)c1ccc2c(c1)OCO2,/,/,0.1,/,/
Cc1nc(SCC(=O)NCc2cccs2)nc(C)c1C,7.7,-6.9,0.1,0.0,6.3
Cn1c(SCC(=O)NC2CCCCC2)nnc1-c1cccnc1,0.0,54.5*,0.1,-0.1,-2.8
SMILES,ASAP1 inh,Rtt109 Vps75,FGF22 binding,Efflux pump mplx,ARFGAP1 inh
Cc1ccc(C(=O)OCC(=O)NCCc2ccc(S(N)(=O)=O)cc2)o1,3.3,-1.7,43.4*,0.0,-7.0
CC1=Cc2ccccc2C(C#N)N1C(=O)c1ccccc1 (configuration not stated),13.1,/,43.9*,0.1,-1.4
CCC(=O)Nc1c(-c2ccccc2Cl)c(=O)c2ccccc2n1CC,4.0,8.3,-0.2,-0.1,-1.1
Cn1c(-c2ccccn2)[n+](C)c2ccccc21,8.8,0.6,43.3*,-0.1,7.6
O=C(NCc1ccccn1)C(=O)NCC(c1ccco1)N1CCN(c2ccc(F)cc2)CC1 (configuration not stated),4.8,-4.5,0.0,0.0,-0.5
CCC(=O)c1c[nH]c(C(=O)N2CCOCC2)c1,0.8,0.3,0.0,0.0,-4.5
CCN(C(=O)COC(=O)c1ccc(Cl)c(N)c1)C1CCS(=O)(=O)C1 (configuration not stated),20.9,-3.4,43.1*,0.0,5.0

# Compound activity from PubChem.
